# Experiments:
# human recombinant DR5 = human recombinant DR5 (Homo sapiens, UniProt O14763); test: Surface plasmon resonance against immobilized DR5; format: binding; conditions: SPR, immobilized DR5, running buffer pH 7.0
# How it was run: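 About 2000 RU of recombinant human DR5 was EDC/NHS-coupled to a dextran chip from 10 ug/mL in 15 mM Na acetate pH 5.6, then ethanolamine-capped. Running buffer was 10 mM phosphate, 150 mM NaCl, 3 mM EDTA, 0.01% Tween 20. Analytes were quantified by A280 and tested at 62 nM targeting PA. Association was 8 min and dissociation 10 min at 30 uL/min, with 25 mM HCl 30 s regeneration.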
# T47D cells = test: Annexin V apoptosis flow cytometry; format: cell-based; conditions: 1 μM PA 1 or equivalent paclitaxel
# Sequence of human recombinant DR5 (O14763 56-440): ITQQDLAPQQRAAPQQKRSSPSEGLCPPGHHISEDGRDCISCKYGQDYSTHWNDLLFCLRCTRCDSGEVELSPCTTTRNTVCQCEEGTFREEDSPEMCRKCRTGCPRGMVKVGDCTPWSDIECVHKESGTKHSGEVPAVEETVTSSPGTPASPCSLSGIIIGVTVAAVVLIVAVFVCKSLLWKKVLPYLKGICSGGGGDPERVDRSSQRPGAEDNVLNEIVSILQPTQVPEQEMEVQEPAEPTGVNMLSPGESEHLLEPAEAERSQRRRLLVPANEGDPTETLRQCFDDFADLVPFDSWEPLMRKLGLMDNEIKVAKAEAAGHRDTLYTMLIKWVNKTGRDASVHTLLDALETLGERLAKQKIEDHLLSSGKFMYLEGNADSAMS
Molecule,Binding to DR5 (in words) (human recombinant DR5),Annexin V binding / cell death (in words) (T47D cells)
PEG2000-E2A6K(C12) [PA 4],did not show any binding,
"CC(=O)O[C@H]1C(=O)[C@@]2(C)[C@H]([C@H](OC(=O)c3ccccc3)[C@]3(O)C[C@H](OC(=O)[C@H](O)[C@@H](NC(=O)c4ccccc4)c4ccccc4)C(C)=C1C3(C)C)[C@]1(OC(C)=O)CO[C@@H]1C[C@@H]2O [Paclitaxel, paclitaxel]",,statistically significant increase in annexin V binding

# Reference: article PMC7725269 (ACS biomaterials science & engineering, 2019)
